Reference: article PMC10879835 (Saudi Journal of Biological Sciences, 2024)

How the values were obtained:
[1] = Solubility of MG in solid lipids and surfactants; format: physicochemical; details: in Labrafil M 2130 CS
Summary of the method: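 1 g of each solid lipid was held in a vial on a magnetic stirrer above its melting point. Test compound was added in increments until saturation, and the amount dissolved was recorded. Samples were filtered through a 0.45 membrane to remove undissolved solid.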

α-amylase = experiment: α-Amylase inhibitory assay; format: biochemical; details: at 100 µg/mL
Summary of the method: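 DNS method. Test compound at 25, 50, 100 and 200 µg/ml, or acarbose at 100 µg/ml as reference, was preincubated 30 min with α-amylase diluted in 20 mM sodium phosphate buffer pH 6.9. 1% w/w starch was then added and the mix held 15 min at 37 ± 0.5 °C. The reaction was stopped with DNS reagent and heated 5 min in boiling water, then read at 540 nm. % inhibition was calculated against a no-sample control and a no-enzyme blank.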

α-glucosidase = experiment: α-Glucosidase inhibitory assay; format: biochemical
Summary of the method: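 Test sample was preincubated 15 min at 37 °C with α-glucosidase solution (1 U/mL in 0.1 M potassium phosphate buffer, pH 6.8). 5 mM p-nitrophenyl-α-D-glucopyranoside solution was added, with a further 15 min incubation. The reaction was stopped with 0.2 M sodium carbonate and read at 405 nm. Acarbose was the positive control. % inhibition came from control and blank absorbances.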

Anti-oxidant DPPH assay = details: 30 mins, absorbance at 515 nm
Summary of the method: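 Lipid-nanoparticle and solution formulations of the test compound were made as 1 mg/ml stocks in methanol and diluted to 1–50 ug/ml. Ascorbic acid was the control. Each dilution was mixed 1:1 by volume with 200 μM DPPH. Absorbance at 515 nm was read after 30 min against a methanol blank. % inhibition was taken […], and IC50 came from regression of mean % inhibition on log concentration.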

O=c1c2cc(O)c(O)cc2oc2cc(O)c([C@@H]3O[C@H](CO)[C@@H](O)[C@H](O)[C@H]3O)c(O)c12 [Mangiferin]
MG solubility in solid lipid [1]: 77.63 ± 5.78 mg/g

C[C@H]1O[C@H](O[C@H]2[C@H](O)[C@@H](O)[C@@H](O[C@H]3[C@H](O)[C@@H](O)C(O)O[C@@H]3CO)O[C@@H]2CO)[C@H](O)[C@@H](O)[C@@H]1N[C@H]1C=C(CO)[C@@H](O)[C@H](O)[C@H]1O (stereo partly shown) [Acarbose]
α-amylase inhibitory effect (α-amylase): 78.01 ± 7.45% | α-glucosidase inhibition (α-glucosidase): 63.43 ± 4.02%

O=C1O[C@H]([C@@H](O)CO)C(O)=C1O [AA, ascorbic acid]
DPPH IC50 (Anti-oxidant DPPH assay): 23.33 µg/mL
